Results published in ChEMBL document CHEMBL1153560, “In vitro activities of doripenem and six comparator drugs against 423 aerobic and anaerobic bacterial isolates from infected diabetic foot wounds” (2008).
In brackets after ≈: the same amount, converted by molar mass.

Legend:
Format in all cases: functional
Clostridium perfringens = test: Antibacterial activity against Clostridium perfringens isolated from patient with diabetic foot infection after 44 to 48 hrs by agar dilution method
Outline: (§1)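 Agar dilution per CLSI M11-A7. Twofold drug dilutions made on the test day and added to molten agar. Replicator-applied inoculum of 10^5 CFU/spot. Drug-free control plates inoculated before and after each drug set. Incubation at 37°C for 44 to 48 h, anaerobic chamber. MIC taken as the lowest concentration giving no growth or a marked change in growth versus controls.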

[1] = tested on: Anaerocolumna aminovalerica; test: Antibacterial activity against Clostridium aminovalericum isolated from patient with diabetic foot infection after 44 to 48 hrs by agar dilution method
Outline: (§2)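 CLSI M11-A7 agar dilution: serial twofold drug dilutions made on the test day and added to molten agar. Spots of 10^5 CFU were applied by replicator, with drug-free control plates inoculated before and after each set. Incubation was 44 to 48 h at 37°C in an anaerobic chamber. MIC was the lowest concentration giving no growth or a marked change in growth versus controls.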

Anaerococcus tetradius [2] = test: Antibacterial activity against Anaerococcus tetradius isolated from patient with diabetic foot infection after 44 to 48 hrs by agar dilution method; outline: as §2
Klebsiella aerogenes = test: Antibacterial activity against Enterobacter aerogenes isolated from patient with diabetic foot infection assessed as percent resistant isolates after 18 to 24 hrs by broth microdilution method
Outline: (§3)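 Aerobes subcultured on Trypticase soy blood agar, then broth microdilution in cation-adjusted Mueller-Hinton broth. Trays prepared in-house with twofold dilutions and stored at −70°C. Overnight colonies suspended to about 5 × 10^5 CFU/ml final. Read after 18 to 24 h at 37°C. QC strains included S. aureus ATCC 29213 and E. coli ATCC 25922.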

Providencia rettgeri = test: Antibacterial activity against Proteus rettgeri isolated from patient with diabetic foot infection assessed as percent resistant isolates after 18 to 24 hrs by broth microdilution method; outline: as §3
[3] = tested on: Corynebacterium amycolatum; test: Antibacterial activity against Corynebacterium amycolatum isolated from patient with diabetic foot infection assessed as percent resistant isolates after 48 hrs by broth microdilution method
Outline: (§4)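 Isolates subcultured on Trypticase soy blood agar. Broth microdilution in cation-adjusted Mueller-Hinton broth with lysed horse blood, using in-house twofold dilution trays stored at −70°C. Inoculum from overnight colonies at about 5 × 10^5 CFU/ml final. Read after 18 to 24 h at 37°C, up to 48 h for some Corynebacterium strains.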

Corynebacterium jeikeium = test: Antibacterial activity against Corynebacterium jeikeium isolated from patient with diabetic foot infection assessed as percent resistant isolates after 48 hrs by broth microdilution method; outline: as §4
Corynebacterium simulans [4] = test: Antibacterial activity against Corynebacterium simulans isolated from patient with diabetic foot infection assessed as percent resistant isolates after 48 hrs by broth microdilution method; outline: as §4
[5] = tested on: Staphylococcus haemolyticus; test: Antibacterial activity against Staphylococcus haemolyticus isolated from patient with diabetic foot infection after 18 to 24 hrs by broth microdilution method
Streptococcus pyogenes = test: Antibacterial activity against Streptococcus pyogenes isolated from patient with diabetic foot infection after 18 to 24 hrs by broth microdilution method
Outline: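 Streptococcal isolates were subcultured on Trypticase soy blood agar. Broth microdilution used cation-adjusted Mueller-Hinton broth with lysed horse blood, in in-house trays of serial twofold drug dilutions stored at −70°C. Overnight colonies were suspended to a final inoculum of approximately 5 × 10^5 CFU/ml. MIC was read after 18 to 24 h incubation at 37°C.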

Bacteroides stercoris = test: Antibacterial activity against Bacteroides stercoris isolated from patient with diabetic foot infection after 44 to 48 hrs by agar dilution method; outline: as §2
Staphylococcus aureus = test: Antibacterial activity against methicillin-resistant Staphylococcus aureus isolated from patient with diabetic foot infection assessed as percent resistant isolates after 18 to 24 hrs by broth microdilution method
Outline: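 Isolates grown on Trypticase soy blood agar, then tested by broth microdilution in unsupplemented cation-adjusted Mueller-Hinton broth. In-house trays held serial twofold drug dilutions and were stored at −70°C. Overnight colonies were suspended to a final inoculum near 5 × 10^5 CFU/ml, and trays read after 18–24 h at 37°C. QC strains: S. aureus ATCC 29213, E. coli ATCC 25922.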

[6] = tested on: Staphylococcus epidermidis; test: Antibacterial activity against Staphylococcus epidermidis isolated from patient with diabetic foot infection assessed as percent resistant isolates after 18 to 24 hrs by broth microdilution method; outline: as §3
Bacteroides uniformis [7] = test: Antibacterial activity against Bacteroides uniformis isolated from patient with diabetic foot infection after 44 to 48 hrs by agar dilution method; outline: as §2
Parabacteroides merdae = test: Antibacterial activity against Parabacteroides merdae isolated from patient with diabetic foot infection after 44 to 48 hrs by agar dilution method; outline: as §2
Porphyromonas somerae = test: Antibacterial activity against Porphyromonas somerae isolated from patient with diabetic foot infection after 44 to 48 hrs by agar dilution method; outline: as §2
Bacteroides uniformis [8] = test: Antibacterial activity against Bacteroides uniformis isolated from patient with diabetic foot infection assessed as percent resistant isolates after 44 to 48 hrs by agar dilution method; outline: as §1
[9] = tested on: Parabacteroides distasonis; test: Antibacterial activity against Parabacteroides distasonis isolated from patient with diabetic foot infection assessed as percent resistant isolates after 44 to 48 hrs by agar dilution method; outline: as §1
[10] = tested on: Anaerocolumna aminovalerica; test: Antibacterial activity against Clostridium aminovalericum isolated from patient with diabetic foot infection assessed as percent resistant isolates after 44 to 48 hrs by agar dilution method; outline: as §1
[11] = tested on: Corynebacterium aurimucosum; test: Antibacterial activity against Corynebacterium aurimucosum isolated from patient with diabetic foot infection after 48 hrs by broth microdilution method
Outline: (§5)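 Isolates were subcultured on Trypticase soy blood agar. Broth microdilution used cation-adjusted Mueller-Hinton broth with lysed horse blood, in-house trays of twofold drug dilutions stored at −70°C. Colonies from overnight growth gave a final inoculum of about 5 × 10^5 CFU/ml. Trays were read after 18 to 24 h at 37°C, up to 48 h for some strains.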

Corynebacterium simulans [12] = test: Antibacterial activity against Corynebacterium simulans isolated from patient with diabetic foot infection after 48 hrs by broth microdilution method; outline: as §5
Clostridium cadaveris = test: Antibacterial activity against Clostridium cadaveris isolated from patient with diabetic foot infection assessed as percent resistant isolates after 44 to 48 hrs by agar dilution method; outline: as §1
Cutibacterium acnes = test: Antibacterial activity against Propionibacterium acnes isolated from patient with diabetic foot infection assessed as percent resistant isolates after 44 to 48 hrs by agar dilution method; outline: as §1
Anaerococcus prevotii = test: Antibacterial activity against Anaerococcus prevotii isolated from patient with diabetic foot infection assessed as percent resistant isolates after 44 to 48 hrs by agar dilution method; outline: as §1
Anaerococcus tetradius [13] = test: Antibacterial activity against Anaerococcus tetradius isolated from patient with diabetic foot infection assessed as percent resistant isolates after 44 to 48 hrs by agar dilution method; outline: as §1
[14] = tested on: Peptostreptococcus anaerobius; test: Antibacterial activity against Peptostreptococcus anaerobius isolated from patient with diabetic foot infection assessed as percent resistant isolates after 44 to 48 hrs by agar dilution method; outline: as §1
Parvimonas micra = test: Antibacterial activity against Peptostreptococcus micros isolated from patient with diabetic foot infection assessed as percent resistant isolates after 44 to 48 hrs by agar dilution method; outline: as §1

SMILES: C[C@@H](O)[C@H]1C(=O)N2C(C(=O)O)=C(S[C@@H]3CN[C@H](C(=O)N(C)C)C3)[C@H](C)[C@H]12 [MEROPENEM]
- MIC50 (Clostridium perfringens): ≤ 0.015 µg/mL
- MIC90 (Clostridium perfringens): ≤ 0.015 µg/mL
- MIC50 [1]: 0.06 µg/mL (≈ 0.156 µM)
- MIC90 [1]: 1 µg/mL (≈ 2.61 µM)
- MIC50 (Anaerococcus tetradius [2]): 0.03 µg/mL (≈ 0.0782 µM)
- MIC90 (Anaerococcus tetradius [2]): 0.125 µg/mL (≈ 0.326 µM)
- Activity (Klebsiella aerogenes): 0%
- Activity (Providencia rettgeri): 0%
- Activity [3]: 7%
- Activity (Corynebacterium jeikeium): 20%
- Activity (Corynebacterium simulans [4]): 0%
- MIC50 [5]: 1 µg/mL (≈ 2.61 µM)
- MIC90 [5]: 32 µg/mL (≈ 83.4 µM)
- MIC50 (Streptococcus pyogenes): ≤ 0.015 µg/mL
- MIC90 (Streptococcus pyogenes): ≤ 0.015 µg/mL
- MIC50 (Bacteroides stercoris): 0.25 µg/mL (≈ 0.652 µM)
- MIC90 (Bacteroides stercoris): 1 µg/mL (≈ 2.61 µM)
- Activity (Staphylococcus aureus): 100%
- Activity [6]: 67%
- MIC50 (Bacteroides uniformis [7]): 0.25 µg/mL (≈ 0.652 µM)
- MIC90 (Bacteroides uniformis [7]): 1 µg/mL (≈ 2.61 µM)
- MIC50 (Parabacteroides merdae): 0.25 µg/mL (≈ 0.652 µM)
- MIC90 (Parabacteroides merdae): 1 µg/mL (≈ 2.61 µM)
- MIC50 (Porphyromonas somerae): ≤ 0.015 µg/mL
- MIC90 (Porphyromonas somerae): ≤ 0.015 µg/mL
- Activity (Bacteroides uniformis [8]): 0%
- Activity [9]: 0%
- Activity [10]: 0%
- MIC50 [11]: 1 µg/mL (≈ 2.61 µM)
- MIC90 [11]: 16 µg/mL (≈ 41.7 µM)
- MIC50 (Corynebacterium simulans [12]): 0.125 µg/mL (≈ 0.326 µM)
- MIC90 (Corynebacterium simulans [12]): 0.25 µg/mL (≈ 0.652 µM)
- Activity (Clostridium cadaveris): 0%
- Activity (Cutibacterium acnes): 0%
- Activity (Anaerococcus prevotii): 0%
- Activity (Anaerococcus tetradius [13]): 0%
- Activity [14]: 0%
- Activity (Parvimonas micra): 0%
